Data as given in PubChem BioAssay AID588830 (Broad Institute, 2011).
Calls of active or inactive are those of the source.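 The calls were made as follows: active = fitted IC50 for falling signal at or below ten times the top tested dose; inconclusive = flat fit with 30 to 70% signal loss, or poor fit; inactive = the rest.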

Tested on: ldlA[mSR-BI] CHO cells viability, CellTiter-Glo ATP, 3 h
Assay: ATP-based viability of SR-BI CHO cells – cell-based, CellTiter-Glo luminescence, 3 h, dry powder, cytotoxicity control for SR-BI HDL uptake inhibitor project, dose response (AID 588830)
How it was run: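 Test system – ldlA[mSR-BI] cells, scavenger receptor B1-expressing line · Buffer or medium – PSG and 10% FCS in Ham's F12 · Compound dosing – 8-concentration series per compound, added by pin transfer · Times – 3 h at 37 °C, then 10 min with reagent · Measured by – luminescence of cellular ATP via Cell Titer Glo reagent · Measure – cytotoxicity IC50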

**Q.** With `Cc1cc(C(=O)C(C)OC(=O)C2=NNC(=O)CC2)c(C)n1-c1ccc(OC(F)F)cc1` (stereo unspecified) as the compound, how does the IC50 read?
**A.** > 70 µM (inactive)
